This is a sample that favours compounds with a hit; in the whole collection about 3.2% have one here.
MEKK2 WT-MEK5 – raises or lowers MEK5 binding to wildtype human MEKK2 PB1 domain; bead flow cytometry, Alexa488-MEK5 binding to MEKK2 WT; actives lie on both sides; binding response (% of control), % at 10 µM; AID 1531; 290,000 tested, 1.1% active; in the data active = binding response below about 67% or above about 130%
Pemphigus Ab inh – inhibitors of pemphigus antibody binding to human desmoglein-3; P32926; DSG3-coupled beads, scFv-anti-DSG3-GFP binding, flow cytometry; hits give low values; binding (percent of control), % at 10 µM; 310,000 tested, 0.48% active; AID 588358;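 active = binding more than 3 SD below its plate's average and above zero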;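 also: hits lower antibody fragment binding to DSG3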
Target sequence (P32926 whole entry, looked up, the tested form may be a part): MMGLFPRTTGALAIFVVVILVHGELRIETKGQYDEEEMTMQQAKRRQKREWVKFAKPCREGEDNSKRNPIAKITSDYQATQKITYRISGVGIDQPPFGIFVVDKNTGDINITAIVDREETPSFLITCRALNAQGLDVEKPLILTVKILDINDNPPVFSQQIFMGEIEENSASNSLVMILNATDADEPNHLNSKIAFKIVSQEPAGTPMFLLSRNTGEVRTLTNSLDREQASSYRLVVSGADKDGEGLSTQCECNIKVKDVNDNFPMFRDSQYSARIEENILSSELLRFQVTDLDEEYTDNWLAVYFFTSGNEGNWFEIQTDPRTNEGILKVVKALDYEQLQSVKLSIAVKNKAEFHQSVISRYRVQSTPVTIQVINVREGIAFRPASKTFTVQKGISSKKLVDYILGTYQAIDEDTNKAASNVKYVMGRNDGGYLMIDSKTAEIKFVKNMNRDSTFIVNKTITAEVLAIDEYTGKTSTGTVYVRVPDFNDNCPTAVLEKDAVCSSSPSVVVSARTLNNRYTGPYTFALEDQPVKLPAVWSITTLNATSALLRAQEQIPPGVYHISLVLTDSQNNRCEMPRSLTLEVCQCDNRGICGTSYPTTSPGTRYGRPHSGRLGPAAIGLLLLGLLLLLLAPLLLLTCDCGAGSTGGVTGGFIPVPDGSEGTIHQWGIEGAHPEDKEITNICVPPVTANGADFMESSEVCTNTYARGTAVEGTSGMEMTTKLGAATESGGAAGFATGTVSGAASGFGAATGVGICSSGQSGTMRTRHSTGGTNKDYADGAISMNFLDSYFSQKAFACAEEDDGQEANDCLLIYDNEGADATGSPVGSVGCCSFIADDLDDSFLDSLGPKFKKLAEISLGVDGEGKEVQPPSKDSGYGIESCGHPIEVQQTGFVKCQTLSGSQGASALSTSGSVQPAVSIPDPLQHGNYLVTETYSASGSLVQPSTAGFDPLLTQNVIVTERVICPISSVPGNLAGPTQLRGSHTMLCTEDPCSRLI
MEKK3 PB1 HTS – raises or lowers MEK5 binding to the human MEKK3 PB1 domain. binding response (% of control), % at 10 µM. 290,000 tested, 1.4% active. bead-based flow cytometry, Alexa488-MEK5 binding to MEKK3; actives lie on both sides; 0 = blocked by unlabeled MEK5, 100 = vehicle. Q99759;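 active = binding response more than 3 SD above or below the average of its plate-row segment, actives on both sides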;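 also: Alexa488 bead fluorescence after subtracting the streptavidin-only scavenger bead signal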
MEKK2 mut-MEK5 – signal of MEK5 binding to mutant human MEKK2 PB1 domain | percent response, % at 10 µM | 290,000 tested, 0.35% active | bead flow cytometry, Alexa488-MEK5 binding to MEKK2 mutant; in the data active = percent response above about 24%, passing the limit was not always enough
UBC13 polyUb – human UBC13 polyubiquitination inhibition; P61088; UBC13 polyubiquitin chain formation, TR-FRET; inhibition, % at 20 µM; 330,000 tested, 0.47% active; AID 485273; in the data active = inhibition above about 45%, passing the limit was not always enough
Apaf1 inhib – inhibitors of human Apaf-1 apoptosome; O14727; reconstituted apoptosome caspase-3 activity, DEVD-Rh110 fluorescence; inhibition, % at 20 µM; 330,000 tested, 0.71% active; AID 489030; active = inhibition of at least 40% at 20 µM;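 also: plate controls were DMSO wells for no effect and DEVD-CHO caspase inhibitor wells for full effect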
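Assay system – apoptosome proteins · Medium – Hepes buffer, pH 7.5 · Also added – cytochrome c with DEVD-Rh110 · Timing – 30 min compound preincubation, 50 min activation, room temperature · Detection – Rh110 fluorescence, excitation 480 nm, emission 540 nm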
MEKK2wt confirm – raises or lowers MEK5 binding to wildtype human MEKK2, retest. shares compounds with MEKK3 PB1 HTS. bead flow cytometry, Alexa488-MEK5 binding to MEKK2 WT; actives lie on both sides. 5,900 tested, 2.4% active. AID 1892. binding response (% of control), % at 10 µM; in the data active = binding response below about 16% or above about 210%; inactive = in between
MEKK2mut-MEK5 – signal of MEK5 binding to mutant human MEKK2, retest | bead flow cytometry, Alexa488-MEK5 binding to MEKK2 mutant | percent response, % at 10 µM | 5,900 tested, 2% active | shares compounds with MEKK3 PB1 HTS; in the data active = percent response mostly above about 71%, no sharp cut-off; inactive = mostly below about 38%;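 also: higher means compound restores mutant binding toward wildtype level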
MEKK3-MEK5 inh – confirmation of inhibitors of MEK5 binding to human MEKK3. bead flow cytometry, Alexa488-MEK5 binding to MEKK3; hits give low values. shares compounds with MEKK3 PB1 HTS. 5,900 tested, 1.8% active. binding response (% of control), % at 10 µM;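 active = binding response below 72% of control, or above a set upper limit, though filed actives all read lower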;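 also: 100% = DMSO only wells and 0% = binding blocked by excess unlabeled MEK5; lower values mean stronger disruption of MEK5 binding to MEKK3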
* marks the source's active call; other numbers are inactive results; [ ] = dose if it differs, or a comment.

`Cn1c(SCc2nc3ccccc3n2CCO)nc2ccccc21` gave MEKK2 WT-MEK5 125, MEKK3 PB1 HTS 125*, MEKK2 mut-MEK5 7, UBC13 polyUb 11, Apaf1 inhib 2, MEKK2wt confirm 105, MEKK2mut-MEK5 1 and MEKK3-MEK5 inh 104.
Screening Cc1cc(OCC(=O)Nc2ccc3oc(=O)ccc3c2)ccc1Cl returned MEKK2 WT-MEK5 96, Pemphigus Ab inh 97, MEKK3 PB1 HTS 97, MEKK2 mut-MEK5 -10, UBC13 polyUb -1 and Apaf1 inhib -6.
Screening O=C(OC(C(=O)NC1CCCC1)c1ccncc1)C1=Cc2ccccc2OC1 (stereo not drawn) returned MEKK2 WT-MEK5 101, Pemphigus Ab inh 102, MEKK3 PB1 HTS 103, MEKK2 mut-MEK5 2, UBC13 polyUb 7 and Apaf1 inhib 9.
Screening COC(=O)/C=c1\[nH]c2nnc(C)n2c1=O returned MEKK2 WT-MEK5 99, Pemphigus Ab inh 108, MEKK3 PB1 HTS 96, MEKK2 mut-MEK5 -2, UBC13 polyUb 18 and Apaf1 inhib -20.
Screening COc1ccccc1/C=N/NC(=O)CNC(=O)c1ccc(S(=O)(=O)N2CCCC2)cc1 returned MEKK2 WT-MEK5 101, Pemphigus Ab inh 104, MEKK3 PB1 HTS 103, MEKK2 mut-MEK5 -2, UBC13 polyUb -14 and Apaf1 inhib -3.
Screening O=[N+]([O-])c1cc([N+](=O)[O-])c(Oc2cc(Cl)ccc2Cl)cc1NC1CCCCCCC1 returned MEKK2 WT-MEK5 93, Pemphigus Ab inh 104, MEKK3 PB1 HTS 101, MEKK2 mut-MEK5 -4, UBC13 polyUb -18 and Apaf1 inhib 9.
`O=C(CSc1ncnc2c1nnn2Cc1ccccc1F)NCC1CCCO1` (stereo not drawn) gave MEKK2 WT-MEK5 108, Pemphigus Ab inh 101, MEKK3 PB1 HTS 104, MEKK2 mut-MEK5 8, UBC13 polyUb 7 and Apaf1 inhib 0.
`CCOc1cccc(C(=O)Nc2ccc(N3CCCC3)cc2)c1` gave MEKK2 WT-MEK5 144*, Pemphigus Ab inh 104, MEKK3 PB1 HTS 107, MEKK2 mut-MEK5 9, UBC13 polyUb -7, Apaf1 inhib 27, MEKK2wt confirm 113, MEKK2mut-MEK5 5 and MEKK3-MEK5 inh 104.
For CCOC(=O)c1sc2cc([N+](=O)[O-])cc(SCC(C)C)c2c1N the results were MEKK2 WT-MEK5 16*, Pemphigus Ab inh 132, MEKK3 PB1 HTS 103, MEKK2 mut-MEK5 28*, UBC13 polyUb -34, Apaf1 inhib -19, MEKK2wt confirm 112, MEKK2mut-MEK5 6 and MEKK3-MEK5 inh 101.
For CCC(=O)OC1(C)C(=O)C=C2C=C(c3ccsc3)OC=C2C1=O (stereo not drawn) the results were MEKK2 WT-MEK5 87, Pemphigus Ab inh 91, MEKK3 PB1 HTS 90, MEKK2 mut-MEK5 -5, UBC13 polyUb -49 and Apaf1 inhib 18.
Screening COC(=O)c1ccc(CNC(=O)COC(=O)C23CC4CC(CC(C4)C2)C3)cc1 returned MEKK2 WT-MEK5 93, Pemphigus Ab inh 100, MEKK3 PB1 HTS 75*[inhibitor], MEKK2 mut-MEK5 -2, UBC13 polyUb 21, Apaf1 inhib 7, MEKK2wt confirm 99, MEKK2mut-MEK5 -1 and MEKK3-MEK5 inh 105.
COc1cc(O)c(C(CC(=O)N2CCCCC2)c2ccc3c(c2)OCO3)c(OC)c1 (stereo not drawn) was read as MEKK2 WT-MEK5 140*, Pemphigus Ab inh 99, MEKK3 PB1 HTS 122, MEKK2 mut-MEK5 4, UBC13 polyUb 6, Apaf1 inhib 8, MEKK2wt confirm 102, MEKK2mut-MEK5 -1 and MEKK3-MEK5 inh 103.
CCOc1ccc(CN2CCN(Cc3cnn(CC)c3C)CC2CCO)cc1 (stereo not drawn) was read as MEKK2 WT-MEK5 53, Pemphigus Ab inh 98, MEKK3 PB1 HTS 48*[inhibitor], MEKK2 mut-MEK5 -13, UBC13 polyUb -5, Apaf1 inhib 5, MEKK2wt confirm 98, MEKK2mut-MEK5 -3 and MEKK3-MEK5 inh 99.
`O=C(CN1CCN(C(=O)c2cccs2)CC1)NC1CCCCC1` gave MEKK2 WT-MEK5 88, Pemphigus Ab inh 109, MEKK3 PB1 HTS 81*[inhibitor], MEKK2 mut-MEK5 -11, UBC13 polyUb 0, Apaf1 inhib 7, MEKK2wt confirm 96, MEKK2mut-MEK5 -10 and MEKK3-MEK5 inh 96.
`COc1ccc(OC)c(C2C3=C(CCCC3=O)Nc3nnnn32)c1` (stereo not drawn) gave MEKK2 WT-MEK5 107, Pemphigus Ab inh 107, MEKK3 PB1 HTS 133*, MEKK2 mut-MEK5 0, UBC13 polyUb 8, Apaf1 inhib 4, MEKK2wt confirm 99, MEKK2mut-MEK5 -3 and MEKK3-MEK5 inh 98.
For COC(=O)CCC(=O)OC1(C)C(=O)C=C2C=C(C3CC3)N(c3ccc(CO)cc3)C=C2C1=O (stereo not drawn) the results were MEKK2 WT-MEK5 97, MEKK3 PB1 HTS 100, MEKK2 mut-MEK5 -2, UBC13 polyUb -62 and Apaf1 inhib 6.
For CCN1CCN(c2cc(C)c3cc(NC(=O)c4cc(OC)cc(OC)c4)ccc3n2)CC1 the results were MEKK2 WT-MEK5 139*, Pemphigus Ab inh 88, MEKK3 PB1 HTS 111, MEKK2 mut-MEK5 7, UBC13 polyUb 14, Apaf1 inhib 0, MEKK2wt confirm 147, MEKK2mut-MEK5 14 and MEKK3-MEK5 inh 98.
For COc1cc(CN2CCN(c3cc(C)ccc3C)CC2)cc([N+](=O)[O-])c1O the results were MEKK2 WT-MEK5 104, MEKK3 PB1 HTS 104, MEKK2 mut-MEK5 9, UBC13 polyUb -12 and Apaf1 inhib -13.
Cc1ccc(-c2nc(C#N)c(NCc3cccc4c3OCO4)o2)cc1 was read as MEKK2 WT-MEK5 80, Pemphigus Ab inh 101, MEKK3 PB1 HTS 70*[inhibitor], MEKK2 mut-MEK5 -17, UBC13 polyUb 8, Apaf1 inhib -6, MEKK2wt confirm 94, MEKK2mut-MEK5 -6 and MEKK3-MEK5 inh 100.
`O=C(CCc1[nH]c2ccccc2c1Sc1ccccc1)NCCO` gave MEKK2 WT-MEK5 98, Pemphigus Ab inh 101, MEKK3 PB1 HTS 67*[inhibitor], MEKK2 mut-MEK5 3, UBC13 polyUb 5, Apaf1 inhib -4, MEKK2wt confirm 99, MEKK2mut-MEK5 -3 and MEKK3-MEK5 inh 104.
`COc1cc2c(cc1CNC[C@H]1O[C@@H](n3cnc4c(N)ncnc43)[C@H](O)[C@@H]1O)OCO2` gave Pemphigus Ab inh 92, UBC13 polyUb -4 and Apaf1 inhib -6.
`O=C1c2ccccc2C(=O)N1SC1CCCCC1` gave MEKK2 WT-MEK5 102, MEKK3 PB1 HTS 100, MEKK2 mut-MEK5 4, UBC13 polyUb -13 and Apaf1 inhib 10.
`Cc1c(Cc2ccccc2)c(=O)oc2c(C)c(OCC(=O)N[C@@H](Cc3ccccc3)C(=O)O)ccc12` gave MEKK2 WT-MEK5 104, Pemphigus Ab inh 97, MEKK3 PB1 HTS 105, MEKK2 mut-MEK5 3, UBC13 polyUb -39 and Apaf1 inhib 18.
For COc1ccc(-c2sc3ccccc3c2-c2ccc(O)cc2)cc1 the results were UBC13 polyUb 28 and Apaf1 inhib 26.

Source: PubChem
